Values after ≈ are worked out from the molar mass of the structure shown.

Data set [1] deals with Staphylococcus aureus. The experiment in a line: Antibacterial activity against drug-sensitive Staphylococcus aureus MTCC 737 after 24 hrs by broth microdilution assay. It is filed as functional. Summed up: (§1)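 Bacteria grown 6 h to ~10^9 cfu/mL and diluted to 10^5 cfu/mL in nutrient media. Growth media were LB (E. coli), yeast-dextrose broth (S. aureus, P. aeruginosa) and BHI (E. faecium). Compound was serially diluted in water and added 1:3 to bacteria, then incubated 37 °C for 24 h with OD600 read-out. Triplicate ODs were sigmoid-fitted; MIC was taken where OD matched the no-bacteria control. At least two independent experiments.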
In general terms: In broth dilution the organism is exposed to a series of concentrations in liquid medium.

The nature of data set [2]: Hemolytic activity in human erythrocytes after 1 hr by spectrophotometric analysis. Format: ADME, cell-based, Erythrocyte. Summed up:
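Heparinized fresh human erythrocytes at 5 vol% in PBS pH 7.4 were mixed 3:1 with serially diluted compound and held 1 h at 37 °C. Plates were centrifuged and supernatant A540 read. Hemolysis was scaled between an untreated control and a Triton X-100 (100% lysis) control. HC50 is the mean of at least two independent triplicate experiments.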

Data set [3] can be described thus: Retention time of the compound by HPLC analysis. Format: physicochemical.
The subject of data set [4] is Pseudomonas aeruginosa. Briefly: Antibacterial activity against drug-sensitive Pseudomonas aeruginosa ATCC 4676 after 24 hrs by broth microdilution assay. Format: functional. Summed up: as §1
Data set [5] relates to Klebsiella pneumoniae. Briefly: Antibacterial activity against beta-lactam-resistant Klebsiella pneumoniae ATCC 700603 after 24 hrs by broth microdilution assay. It is filed as functional. Summed up: (§2)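 MIC by broth microdilution. Cultures were grown 6 h to ~10^9 cfu/mL, then diluted to 10^5 cfu/mL. Media: yeast-dextrose broth for MRSA, BHI for VRE, and beef extract/peptone nutrient broth for K. pneumoniae. Compounds were serially diluted in water, 50 µL added to 150 µL cells, and incubated 24 h at 37 °C. OD600 triplicates were sigmoid-fitted; MIC is the point where OD equals the no-bacteria control. Mean ± SEM of ≥2 experiments.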

Data set [6] relates to Staphylococcus aureus. The experiment in a line: Antibacterial activity against methicillin-resistant Staphylococcus aureus ATCC 33591 after 24 hrs by broth microdilution assay. Format: functional. In short, it runs like this:
as §2

The test system of data set [7] is Escherichia coli. Briefly: Antibacterial activity against drug-sensitive Escherichia coli MTCC 443 after 24 hrs by broth microdilution assay. Format: functional. In short, it runs like this: as §1
For data set [8], the system named is Enterococcus faecium. Briefly: Antibacterial activity against drug-sensitive Enterococcus faecium ATCC 19634 after 24 hrs by broth microdilution assay. It is filed as functional. In short, it runs like this: as §1
The test system of data set [9] is Enterococcus faecium. The experiment in a line: Antibacterial activity against vancomycin-resistant Enterococcus faecium ATCC 51559 after 24 hrs by broth microdilution assay. Format: functional. In short, it runs like this:
as §2

As a reminder, the MIC is the least concentration at which growth counts as inhibited. The low end stands for greater potency, the high end for weaker potency. A word on the HC50: it is the concentration that lyses half of the red blood cells. Turning to `CCCCN(Cc1ccccc1)C(=O)[C@@H](N)CCCCN.O=C(O)C(F)(F)F.O=C(O)C(F)(F)F`, the MIC in [1] (MTCC 737, 24 h) is more than 100 µg/mL; in [4] (ATCC 4676, 24 h), more than 100 µg/mL; in [5] (ATCC 700603, 24 h), more than 100 µg/mL; in [6] (ATCC 33591, 24 h) it was more than 100 µg/mL; in [7] (MTCC 443, 24 h), more than 100 µg/mL; in data set [8] (ATCC 19634, 24 h), more than 100 µg/mL. Further, the HC50 at 1 h in data set [2] is more than 1000 µg/mL. Besides, in data set [3], the Retention_time is 9.4 min.
Regarding `CCCCCCCCN(Cc1ccccc1)C(=O)[C@@H](N)CCCCN.O=C(O)C(F)(F)F.O=C(O)C(F)(F)F`, the MIC in [9] (ATCC 51559, 24 h) is more than 100 µg/mL; in data set [1] (MTCC 737, 24 h), 46 µg/mL; in [4] (ATCC 4676, 24 h) it was 60 µg/mL; in [5] (ATCC 700603, 24 h), more than 100 µg/mL; in data set [6] (ATCC 33591, 24 h) it was more than 100 µg/mL; in data set [7] (MTCC 443, 24 h), 51 µg/mL. Moreover, the minimal inhibitory concentration (MIC) in data set [8] (ATCC 19634, 24 h) turned out to be 60 µg/mL. This compound returned a 50% haemolytic concentration (HC50) at 1 h in data set [2] of 325 µg/mL. For the same compound, in data set [3], the Retention_time was 12.1 min.
Take `CCCCN(Cc1cccc2ccccc12)C(=O)[C@@H](N)CCCCN.O=C(O)C(F)(F)F.O=C(O)C(F)(F)F`: the MIC is more than 100 µg/mL in data set [9] (ATCC 51559, 24 h); more than 100 µg/mL in data set [1] (MTCC 737, 24 h); more than 100 µg/mL in data set [4] (ATCC 4676, 24 h); more than 100 µg/mL in data set [5] (ATCC 700603, 24 h); more than 100 µg/mL in data set [6] (ATCC 33591, 24 h); more than 100 µg/mL in data set [7] (MTCC 443, 24 h). Moreover, the MIC in data set [8] (ATCC 19634, 24 h) is more than 100 µg/mL. In data set [2], this compound came in with an HC50 at 1 h of more than 1000 µg/mL. For the same compound, the Retention_time in data set [3] is recorded as 10.8 min.
As for `CCCCCCCCCCN(Cc1ccccc1)C(=O)[C@@H](N)CCCCN.O=C(O)C(F)(F)F.O=C(O)C(F)(F)F`, the MIC in [9] (ATCC 51559, 24 h) came to 5.8 µg/mL; in [1] (MTCC 737, 24 h), 5.7 µg/mL; in data set [4] (ATCC 4676, 24 h), 4 µg/mL; in data set [5] (ATCC 700603, 24 h) it was 31 µg/mL; in data set [6] (ATCC 33591, 24 h), 15.7 µg/mL; in [7] (MTCC 443, 24 h), 6.5 µg/mL. For the same compound, inhibition of growth in data set [8] (ATCC 19634, 24 h) (MIC) required 6.5 µg/mL. In addition, the HC50 at 1 h in [2] was determined as 95 µg/mL. For the same compound, in data set [3], the Retention_time is listed as 13.4 min.
Turning to `CCCCCCCCN(Cc1cccc2ccccc12)C(=O)[C@@H](N)CCCCN.O=C(O)C(F)(F)F.O=C(O)C(F)(F)F`, the MIC in [9] (ATCC 51559, 24 h) turned out to be 7 µg/mL; in data set [1] (MTCC 737, 24 h), 6.3 µg/mL; in data set [4] (ATCC 4676, 24 h), 5.4 µg/mL; in data set [5] (ATCC 700603, 24 h) it was 13 µg/mL; in data set [6] (ATCC 33591, 24 h), 4.4 µg/mL; in [7] (MTCC 443, 24 h), 5 µg/mL. In data set [8] (ATCC 19634, 24 h), this compound displayed a minimal inhibitory concentration (MIC) of 5.5 µg/mL. In [2], the 50% haemolytic concentration (HC50) at 1 h amounted to 60 µg/mL. Further, the Retention_time in data set [3] came to 12.9 min.
For `CCCCCCN(Cc1ccccc1)C(=O)[C@@H](N)CCCCN.O=C(O)C(F)(F)F.O=C(O)C(F)(F)F`, the minimal inhibitory concentration (MIC) was more than 100 µg/mL in [1] (MTCC 737, 24 h); more than 100 µg/mL in data set [4] (ATCC 4676, 24 h); more than 100 µg/mL in data set [5] (ATCC 700603, 24 h); more than 100 µg/mL in data set [6] (ATCC 33591, 24 h); more than 100 µg/mL in data set [7] (MTCC 443, 24 h); more than 100 µg/mL in data set [8] (ATCC 19634, 24 h). The compound also displayed a 50% haemolytic concentration (HC50) at 1 h in data set [2] of more than 1000 µg/mL. The same compound registered a Retention_time in data set [3] of 10.6 min.
Take `CCCCCCCCCCCCN(Cc1ccccc1)C(=O)[C@@H](N)CCCCN.O=C(O)C(F)(F)F.O=C(O)C(F)(F)F`: the MIC in data set [9] (ATCC 51559, 24 h) was 3.3 µg/mL; in [1] (MTCC 737, 24 h) it was 2.7 µg/mL; in data set [4] (ATCC 4676, 24 h), 4 µg/mL; in data set [6] (ATCC 33591, 24 h) it was 2.9 µg/mL; in [7] (MTCC 443, 24 h) it was 5 µg/mL; in [8] (ATCC 19634, 24 h), 2.6 µg/mL. Also, the HC50 at 1 h in [2] was 45 µg/mL. In [3], this compound yielded a Retention_time of 14.5 min.
In the case of `CN[C@H](CC(C)C)C(=O)N[C@H]1C(=O)N[C@@H](CC(N)=O)C(=O)N[C@H]2C(=O)N[C@H]3C(=O)N[C@H](C(=O)N[C@H](C(=O)O)c4cc(O)cc(O)c4-c4cc3ccc4O)[C@H](O)c3ccc(c(Cl)c3)Oc3cc2cc(c3O[C@@H]2O[C@H](CO)[C@@H](O)[C@H](O)[C@H]2O[C@H]2C[C@](C)(N)[C@H](O)[C@H](C)O2)Oc2ccc(cc2Cl)[C@H]1O` [VANCOMYCIN], the MIC was more than 100 µg/mL in data set [9] (ATCC 51559, 24 h); 0.9 µg/mL (≈ 0.621 µM) in data set [1] (MTCC 737, 24 h); 0.9 µg/mL (≈ 0.621 µM) in [6] (ATCC 33591, 24 h); 0.87 µg/mL (≈ 0.6 µM) in [8] (ATCC 19634, 24 h).
Consider COLISTIN, for which the minimal inhibitory concentration (MIC) was more than 100 µg/mL in [9]; 20 µg/mL in data set [1]; 0.4 µg/mL in data set [4]; 1.2 µg/mL in data set [5]; 54 µg/mL in [6]; 0.4 µg/mL in data set [7]. The same compound came in with a minimum inhibitory concentration (MIC) in data set [8] of more than 100 µg/mL.

(Values after ChEMBL document CHEMBL3124866, “Small molecular antibacterial peptoid mimics: the simpler the better!” (J Med Chem, 2014).)
